Measured values: PMC7245552 (Cell chemical biology, 2020)
Where a chain is given by its changes, count along the chain named. Names may count otherwise. One block for each molecule: values may come before it.

Key:
[1] = target: T1, K2P2.1 I110D (Mus musculus, UniProt P97438, I125D); experiment: TEVC recordings in Xenopus oocytes, K2P2.1 I110D; format: cell-based, Murine
T1 sequence (P97438 1-411 isoform P97438-2 I110D): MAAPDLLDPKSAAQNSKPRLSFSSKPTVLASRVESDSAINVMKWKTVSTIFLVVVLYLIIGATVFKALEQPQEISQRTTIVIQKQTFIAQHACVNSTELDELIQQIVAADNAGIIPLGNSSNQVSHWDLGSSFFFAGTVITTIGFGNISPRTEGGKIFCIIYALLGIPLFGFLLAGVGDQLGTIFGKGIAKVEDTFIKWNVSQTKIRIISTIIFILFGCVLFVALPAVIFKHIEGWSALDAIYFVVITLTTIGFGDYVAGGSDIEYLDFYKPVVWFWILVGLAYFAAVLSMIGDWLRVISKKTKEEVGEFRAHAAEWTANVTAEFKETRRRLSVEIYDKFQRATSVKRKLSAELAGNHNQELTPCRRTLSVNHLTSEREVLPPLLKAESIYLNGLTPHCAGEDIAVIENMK

[2] = test system: K2P2.1 (TREK-1); conditions: read-out: EC50 (ML335) activation, ref Lolicato et al., 2017; cited from earlier work
[3] = target: T2, K2P2.1 I110E (Mus musculus, UniProt P97438, I125E); experiment: TEVC recordings in Xenopus oocytes, K2P2.1 I110E; format: cell-based, Murine; conditions: K2P2.1 I110E versus K2P2.1 I110D
T2 sequence (P97438 1-411 isoform P97438-2 I110E): T1 sequence (P97438 1-411 isoform P97438-2 I110D) with D110E
Procedure, shortened: (§1)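 Murine channel cRNA (0.1–6 ng) injected into defolliculated stage V–VI X. laevis oocytes kept at 18°C in ND96 with antibiotics. TEVC 24–48 h later with constant ND96 perfusion; −80 mV hold, 500 ms ramp −140 to +50 mV. Ruthenium compounds were freshly dissolved in ND96. Block corrected for uninjected-oocyte basal current. ≥3 oocytes from ≥2 batches per point; IC50 from Hill fit, coefficient fixed −1.0.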

[4] = target: T3, K2P2.1 I110D/N147D (Mus musculus, UniProt P97438, I125D/N162D); experiment: TEVC recordings in Xenopus oocytes, K2P2.1 I110D/N147D; format: cell-based, Murine; conditions: I110D/N147D pair; T = 298K
T3 sequence (P97438 1-411 isoform P97438-2 I110D/N147D): T1 sequence (P97438 1-411 isoform P97438-2 I110D) with N147D
Procedure, shortened: (§2)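 Coupling energy was computed as ΔΔGΩ = RT lnΩ, with R=1.987 cal mol−1 deg−1 and T=298 K. Inputs were RuR inhibition measurements by TEVC in X. laevis oocytes expressing murine mutant channels: −80 mV hold, 500 ms ramp −140 to +50 mV, ND96 perfusion. IC50s came from a Hill fit with coefficient −1.0, using ≥3 oocytes from ≥2 batches per point.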

[5] = target: T4, K2P2.1 I110D/N147E (Mus musculus, UniProt P97438, I125D/N162E); experiment: TEVC recordings in Xenopus oocytes, K2P2.1 I110D/N147E; format: cell-based, Murine; conditions: I110D/N147E pair; T = 298K
T4 sequence (P97438 1-411 isoform P97438-2 I110D/N147E): T1 sequence (P97438 1-411 isoform P97438-2 I110D) with N147E
Procedure, shortened: as §2

[6] = target: T5, K2P2.1 (TREK-1) (Mus musculus, UniProt P97438); experiment: TEVC recordings in Xenopus oocytes, K2P2.1; format: cell-based, Murine; conditions: 100 μM Ru360 applied to K2P2.1 (TREK-1)
T5 sequence (P97438 1-411 isoform P97438-2): T1 sequence (P97438 1-411 isoform P97438-2 I110D) with D110I
Procedure, shortened: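 Oocytes expressing murine wild-type channel were perfused with ND96 until current was stable, then with 100 μM Ru360 freshly prepared in ND96 and kept light-protected, until current stabilised again. Currents were elicited from a −80 mV hold by a 500 ms ramp −140 to +50 mV. Fractional block was corrected for basal current averaged from uninjected oocytes (n=14).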

[7] = target: T6, K2P10.1 (TREK-2) (Mus musculus, UniProt Q8BUW1); experiment: TEVC recordings in Xenopus oocytes, K2P10.1; format: cell-based, Murine
T6 sequence (Q8BUW1 1-535): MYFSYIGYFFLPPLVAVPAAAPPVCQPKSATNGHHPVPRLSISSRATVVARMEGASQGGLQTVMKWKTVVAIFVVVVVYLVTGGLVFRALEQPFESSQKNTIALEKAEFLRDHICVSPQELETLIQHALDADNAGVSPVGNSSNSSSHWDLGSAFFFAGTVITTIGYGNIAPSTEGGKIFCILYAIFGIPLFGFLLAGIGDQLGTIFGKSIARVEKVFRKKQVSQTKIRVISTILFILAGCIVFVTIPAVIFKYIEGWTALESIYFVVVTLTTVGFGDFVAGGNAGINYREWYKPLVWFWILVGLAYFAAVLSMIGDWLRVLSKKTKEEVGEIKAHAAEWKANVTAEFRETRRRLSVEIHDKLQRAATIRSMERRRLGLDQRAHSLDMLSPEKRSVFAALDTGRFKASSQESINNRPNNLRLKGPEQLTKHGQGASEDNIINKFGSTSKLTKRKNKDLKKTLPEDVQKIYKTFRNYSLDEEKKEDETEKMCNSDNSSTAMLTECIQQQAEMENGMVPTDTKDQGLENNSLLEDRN
Procedure, shortened: as §1

[8] = target: the molecule itself; experiment: crystal structure

EC50 ([1]; read-out: EC50 (ML335) activation, TEVC): 11.8 ± 2.3 µM
Molecule: CS(=O)(=O)Nc1ccc(C(=O)NCc2ccc(Cl)cc2Cl)cc1 [ML335]
EC50 [2]: 14.3 ± 2.7 µM

RuR inhibition fold weaker than that observed for K2P2.1 I110D [3]: ~ 50 fold | ΔΔG coupling energy, double mutant cycle analysis of RuR binding [4]: -4.1 kcal/mol | ΔΔG coupling energy, double mutant cycle analysis of RuR binding [5]: -0.3 kcal/mol
Molecule: N.N.N.N.N.N.N.N.N.N.N.N.N.N.[Cl-].[Cl-].[Cl-].[Cl-].[Cl-].[Cl-].[O-2].[O-2].[Ru+3].[Ru+3].[Ru+4] [RuR, Ruthenium Red]

Effect on channel current [6]: no effect | Ru360 IC50 fold weaker than that for RuR [1]: > 10 fold | Ru360 IC50 fold weaker than that for RuR [7]: > 10 fold
Molecule: Ru360

B1: K2P2.1 (TREK-1)CRYST I110D (domain or fragment, mouse, UniProt P97438-2 21-322, looked up)
chain: SFSSKPTVLASRVESDSAINVMKWKTVSTIFLVVVLYLIIGATVFKALEQPQEISQRTTIVIQREKFLRAHPCVSDQELDELIQQIVAADNAGIIPLGASSNQVSHWDLGSSFFFAGTVITTIGFGNISPRTEGGKIFCIIYALLGIPLFGFLLAGVGDQLGTIFGKGIAKVEDTFIKWNVSQTKIRIISTIIFILFGCVLFVALPAVIFKHIEGWSALDAIYFVVITLTTIGFGDYVAGGSDIEYLDFYKPVVWFWILVGLAYFAAVLSMIGDWLRVICKKTKEAVGEFRAHAAEWTANVT
binding result [8]: binds
